Measured values: publication PMC4706799 (Cancer prevention research (Philadelphia, Pa.), 2015)
Values joined by “and” are separate entries in the source; they are usually repeats but may differ in a detail not shown here. Identical values can stand only once.

What was measured:
[1] = cited from earlier work
[2] = cited from earlier work; remark: listed apart in the source
886LN = assay: SRB growth inhibition assay, 886LN; type: cell-based; settings: 72 h
How it was run: (§1)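 SCCHN lines were kept in DMEM/F12 (1:1) with 10% heat-inactivated FBS at 37 °C and 5% CO2; MSK-Leuk1 was kept in keratinocyte basal medium. Cells were seeded in 96-well plates, incubated overnight, then exposed for 72 h to a range of test-compound concentrations (DMSO stock diluted in RPMI, final DMSO <0.1%). Growth inhibition was read by sulforhodamine B staining, and IC50 was calculated by software.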

SQCCY1 = assay: SRB growth inhibition assay, SQCCY1; type: cell-based
How it was run: as §1

Tu212 = assay: SRB growth inhibition assay, Tu212; type: cell-based
How it was run: as §1

EGFR = assay: Western blot, pEGFR and EGFR; type: cell-based; settings: Tu212, Tu686, MSK-LEUK1
Bcl-xL = assay: Western blot, Bcl-xL expression; type: cell-based; settings: Tu212 and Tu686, 24 h
How it was run: (§2)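 Tu212 and Tu686 cells were treated with test compound at indicated doses for 24 h. Whole-cell lysates were immunoblotted for Bcl-2 family proteins (Bcl-2, Bcl-xL, Mcl-1, Bid, Bim, PUMA, NOXA), using 20 µg protein per lane on 8–12% SDS-PAGE and PVDF transfer. β-Actin or GAPDH served as loading control; detection was by enhanced chemiluminescence.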

[3] = test system: mTOR pathway (S6 and 4EBP1); assay: Western blot, mTOR pathway readouts; type: cell-based; settings: Tu212, Tu686, MSK-LEUK1
How it was run: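 Tu212, Tu686 and MSK-Leuk1 cells were treated with different doses of test compound. Whole-cell lysates (20 µg protein, 8–12% SDS-PAGE, PVDF) were immunoblotted for p-mTOR, p-S6, S6, p-4EBP1 and 4EBP1, with β-actin or GAPDH loading control and chemiluminescent detection. Blots shown represent three independent experiments.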

MSK cell line = assay: Annexin V-PE staining for apoptosis, MSK; type: cell-based; settings: 24 h treatment
How it was run: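 MSK-Leuk1 premalignant cells, grown in keratinocyte basal medium, were seeded in 6-cm plates to 40–50% confluency. They were treated for 24 h with test compound at doses chosen per cell line (DMSO stock diluted in RPMI, final DMSO <0.1%). Cells were trypsinized, washed in cold PBS, stained with annexin V-PE plus 7-AAD for 15 min at room temperature, and read by flow cytometry. Three independent experiments; mean ± SD; paired two-tailed t-test versus untreated control.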

AKT mRNA = assay: Real-time qPCR, AKT mRNA; type: cell-based; settings: Tu212 and Tu686
UM-22B = assay: SRB growth inhibition assay, UM-22B; type: cell-based; settings: 72 h
How it was run: as §1

MSK-Leuk1 = assay: SRB growth inhibition assay, MSK-Leuk1; type: cell-based; settings: 72 h
How it was run: as §1

Bcl-2 mRNA = assay: Real-time qPCR, Bcl-2 mRNA; type: cell-based; settings: Tu212 and Tu686
How it was run: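 Tu212 and Tu686 cells were treated with test compound at 1 µM and 2 µM (T1) or 2 µM and 3 µM (T2), respectively. Total RNA was column-extracted, and 2 µg was reverse transcribed to cDNA. Bcl-2 mRNA was quantified by SYBR Green real-time qPCR and compared with the corresponding untreated control.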

cytochrome c = assay: Cytochrome c release in the cytoplasm; type: cell-based; settings: Tu212 cells
How it was run: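 Tu212 cells were treated with test compound. Cytosolic and mitochondrial fractions were separated and immunoblotted for cytochrome c, with ERK as cytoplasmic control and Cox4 as mitochondrial control. Equal protein (20 µg) was run on 8–12% SDS-PAGE, transferred to PVDF and detected by enhanced chemiluminescence. Blots shown represent three independent experiments.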

Bid = assay: Western blot, Bid expression; type: cell-based; settings: Tu212 and Tu686, 24 h
How it was run: as §2

Tu177 = assay: SRB growth inhibition assay, Tu177; type: cell-based
How it was run: as §1

JHU022 = assay: SRB growth inhibition assay, JHU022; type: cell-based
How it was run: as §1

Mcl-1 = assay: Western blot, Mcl-1 expression; type: cell-based; settings: Tu212 and Tu686, 24 h
How it was run: as §2

FOXO1 and 3 = assay: Western blot, FOXO phosphorylation; type: cell-based; settings: Tu686 cells, multiple sites
How it was run: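 Tu686 cells were exposed to test compound, and whole-cell lysates were probed by Western blot for phospho-FOXO1a and phospho-FOXO3a. Equal protein (20 µg) was separated on 8–12% SDS-PAGE and blotted to PVDF, with β-actin or GAPDH as loading control and enhanced chemiluminescence detection. Blots shown represent three independent experiments.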

PCI-13 = assay: SRB growth inhibition assay, PCI-13; type: cell-based
How it was run: as §1

[4] = Pharmacokinetic study, plasma LC/MS/MS; type: in vivo, A/J mice
[5] = Body weight and organ toxicity in xenograft study; type: in vivo; settings: 50 mg/kg i.p., 17 days
SCCHN cell lines = assay: Annexin V-PE staining for apoptosis; type: cell-based; settings: for concentration sufficient to induce ~80% apoptosis: by 48 h, annexin V-PE
AKT = assay: Western blot, pAKT and AKT; type: cell-based; settings: Tu212, Tu686, MSK-LEUK1
Bcl-2 = assay: Western blot, Bcl-2 expression; type: cell-based; settings: Tu212 and Tu686, 24 h
How it was run: as §2

Tu686 SCCHN xenografts = assay: Nude mouse xenograft model; type: in vivo, nude mice; settings: for effect on tumor volume: 50 mg/kg i.p., once/day, five days/week, 17 days
PARP = assay: Western blot for PARP cleavage; type: cell-based; settings: Tu212, Tu686, MSK-LEUK1, 24 h
How it was run: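 Tu212, Tu686 and MSK-Leuk1 cells were treated with test compound at indicated doses for 24 h. Whole-cell lysates (20 µg protein) were run on 8–12% SDS-PAGE and transferred to PVDF. Blots were probed with a PARP antibody recognising both full-length and cleaved forms, with β-actin or GAPDH as loading control, and detected by enhanced chemiluminescence.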

Tu686 = assay: SRB growth inhibition assay, Tu686; type: cell-based
How it was run: as §1

Bim = assay: Western blot, Bim expression; type: cell-based; settings: Tu212 and Tu686, 24 h
How it was run: as §2

EGFR mRNA = assay: Real-time qPCR, EGFR mRNA; type: cell-based; settings: Tu212 and Tu686
[6] = test system: premalignant (MSK-LEUK1) and malignant SCCHN cell lines; assay: SRB growth inhibition assay, cell line panel; type: cell-based; settings: 72 h, read-out: IC50 values, range over the cell lines
How it was run: as §1

[7] = cited from earlier work; remark: listed apart in the source
[8] = female, A/J, mouse, plasma, po, 200 mg/kg

For COc1cc(/C=C/C(=O)C(=Cc2ccc(F)c(F)c2)C(=O)/C=C/c2ccc(O)c(OC)c2)ccc1O [CDF], the “accumulation in pancreatic tissue, fold higher than curcumin” value [1] is listed as 10.6 fold and the “systemic drug level, fold greater than curcumin” value [1] is listed as 2.7 fold.

In the case of O=C1/C(=C/c2ccccc2F)CNC/C1=C\c1ccccc1F [EF24], the “fold better anti-cancer efficacy than natural curcumin in vitro” value [2] is listed as ~ 10 fold.

For COc1cc(/C=C/C(=O)/C=C/c2cc(OC)c(O)c(OC)c2)cc(OC)c1O [FLLL12], the IC50 (886LN; 886LN, SRB assay) was 0.72 µM, the IC50 (SQCCY1; SQCCY1, 72 h, SRB assay) was 1.55 µM and the IC50 (Tu212; Tu212, 72 h, SRB assay) was 0.46 µM. The “phosphorylation of EGFR” value (EGFR) was “inhibited the phosphorylation”, the “total EGFR protein” value (EGFR) was “inhibited” and the “expression of Bcl-xL” value (Bcl-xL) was “remained mostly unchanged”. For the same molecule, the “phosphorylation of S6 and 4EBP1” value [3] was “strongly inhibited phosphorylation”, the apoptosis (MSK cell line) was “more than 80%” and the “mRNA expression of AKT” value (AKT mRNA) was “strongly inhibited the mRNA expression”. The IC50 (UM-22B; UM-22B, SRB assay) was 0.57 µM, the IC50 (MSK-Leuk1; MSK-Leuk1 (premalignant), SRB assay) was 0.35 µM and the “expression of Bcl-2 mRNA” value (Bcl-2 mRNA) was “increased rather than decreased”. For the same molecule, the “release of cytochrome c in the cytoplasm” value (cytochrome c) was “caused release of cytochrome c”, the “expression of Bid (full length)” value (Bid) was “inhibited” and the IC50 (Tu177; Tu177, 72 h, SRB assay) was 0.45 µM. The IC50 (JHU022; JHU022, 72 h, SRB assay) was 0.77 µM, the “expression of Mcl-1” value (Mcl-1) was “remained mostly unchanged” and the “phosphorylation of FOXO1 and 3” value (FOXO1 and 3) was “strongly inhibited the phosphorylation”. For the same molecule, the IC50 (PCI-13; PCI-13, 72 h, SRB assay) was 0.35 µM, the “AUC (0-∞)” value ([4]; 200 mg/kg oral) was 418.5 ng·h/mL and the “AUC, fold greater than curcumin” value ([4]; 200 mg/kg oral) was 3–4 fold. For the same molecule, the “Cmax, fold greater than curcumin” value ([4]; 200 mg/kg oral) was 4.3 fold and ~ 4.0 fold and 3–4 fold, the “terminal elimination half-life (t½)” value ([4]; 200 mg/kg oral) was 4.8 h and the Tmax ([4]; 200 mg/kg oral, DMSO/0.5% CMC, plasma) was 0.5 h. For the same molecule, the Cmax ([4]; 200 mg/kg oral, plasma) was 241.5 ng/mL, the “toxicity (H&E of major organs, body weight)” value [5] was “without inducing any notable toxicity” and the “fold more potent than curcumin in inducing apoptosis” value (SCCHN cell lines; SCCHN cell lines) was 5–10 fold. The “concentration sufficient to induce ~80% apoptosis” value (SCCHN cell lines) was 1 to 3 µM, the “phosphorylation of AKT” value (AKT) was “inhibited the phosphorylation” and the “total AKT protein” value (AKT) was “inhibited”. The “expression of Bcl-2 protein” value (Bcl-2) was “inhibited”, the “effect on tumor volume” value (Tu686 SCCHN xenografts) was “significantly reduced tumor volume” and the “cleavage of PARP” value (PARP) was “markedly induced the cleavage of PARP”. For the same molecule, the IC50 (Tu686; Tu686, 72 h, SRB assay) was 0.68 µM, the “expression of Bim” value (Bim) was “increased” and the “mRNA expression of EGFR” value (EGFR mRNA) was “strongly inhibited the mRNA expression”.

In the case of CN1C/C(=C\c2ccccn2)C(=O)/C(=C/c2ccccn2)C1 [UBS109], the “fold better anti-cancer efficacy than natural curcumin in vitro” value [2] is given as ~ 10 fold.

In the case of O=C1/C(=C/c2ccccn2)CNC/C1=C\c1ccccn1 [compound 31], the “fold better anti-cancer efficacy than natural curcumin in vitro” value [2] is listed as ~ 10 fold.

For COc1cc(/C=C/C(=O)CC(=O)/C=C/c2ccc(O)c(OC)c2)ccc1O [curcumin, reference compound], the IC50 (886LN) was 17.4 µM, the IC50 (SQCCY1; 72 h) was 12.6 µM and the IC50 (Tu212; TU212, 72 h) was 6.97 µM. For the same molecule, the “phosphorylation of EGFR” value (EGFR) was “inhibited the phosphorylation”, the “total EGFR protein” value (EGFR) was “inhibited” and the “mRNA expression of AKT” value (AKT mRNA) was “strongly inhibited the mRNA expression”. For the same molecule, the IC50 (UM-22B) was 7.76 µM, the IC50 (MSK-Leuk1) was 6.81 µM and the IC50 (Tu177; 72 h) was 5.25 µM. It also gave an IC50 (JHU022; 72 h) of 4.53 µM, an IC50 (PCI-13; 72 h) of 5.73 µM and an IC50 [6] of 4.53 to 17.4 µM. The AUC(0-inf) [4, 8] was 131 ng·h/mL, the Cmax [4, 8] was 55.6 ng/mL and the Tmax [4, 8] was 0.25 h. The half-life [4, 8] was 7.7 h, the “concentration sufficient to induce ~80% apoptosis” value (SCCHN cell lines) was 10 to 15 µM and the “phosphorylation of AKT” value (AKT) was “inhibited the phosphorylation”. For the same molecule, the “total AKT protein” value (AKT) was “inhibited”, the “effect on tumor volume” value (Tu686 SCCHN xenografts) was “had no effect” and the “efficacy in xenograft study” value (Tu686 SCCHN xenografts; 150 mg/kg, earlier study, data not shown) was “did not find any efficacy”. The IC50 (Tu686; Tu 686, 72 h) was 6.7 µM, the oral bioavailability [7] was ~ 1% and the “mRNA expression of EGFR” value (EGFR mRNA) was “strongly inhibited the mRNA expression”.
